Laboratory results: ChEMBL document CHEMBL1157169, “A class of novel nitronyl nitroxide labeling basic and acidic amino acids: synthesis, application for preparing ESR optionally labeling peptides, and bioactivity investigations” (Bioorg Med Chem, 2008)

Experiments:
[1] = tested on: Rattus norvegicus; experiment: Antithrombotic activity in Wistar rat assessed as wet thrombus weight at 20 mg/kg; assay type: functional
How it was run: (§1)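 Male Wistar rats (250–300 g) anesthetized with pentobarbital sodium (80.0 mg/kg, ip). The right carotid artery and left jugular vein were cannulated via a polyethylene tube containing a thread, filled with NS or compound dissolved in NS (vehicle NS). Blood shunted 15 min. The thread was weighed wet, then after 2 weeks in a desiccator weighed dry. n = 10, ANOVA.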

[2] = tested on: Rattus norvegicus; experiment: Antithrombotic activity in Wistar rat assessed as dry thrombus weight at 20 mg/kg; assay type: functional; how it was run: as §1
[3] = tested on: Aorta; experiment: Nitric oxide radical scavenging activity in rat aortic strip assessed as inhibition of acetylcholine-induced vasorelaxation at 10 uM; assay type: functional, tissue-based
[4] = tested on: Aorta; experiment: Nitric oxide radical scavenging activity in rat aortic strip assessed as inhibition of acetylcholine-induced vasorelaxation at 1 uM; assay type: functional, tissue-based
[5] = tested on: Aorta; experiment: Nitric oxide radical scavenging activity in rat aortic strip assessed as inhibition of acetylcholine-induced vasorelaxation at 100 uM; assay type: functional, tissue-based
[6] = Aqueous stability assessed as decomposition time at pH 2.0; assay type: physicochemical; conditions: buffer
How it was run: (§2)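 Each sample dissolved in aqueous solution at pH 2.0, 7.4 or 11.5 (final 10^-2 mM) and held at room temperature for up to 200 h. Decomposition followed by TLC (CHCl3/CH3OH, 20:1). Value is the time at which decomposition appeared.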

[7] = Aqueous stability assessed as decomposition time at pH 7.4; assay type: physicochemical; conditions: buffer; how it was run: as §2
[8] = Aqueous stability assessed as decomposition time at pH 11.5; assay type: physicochemical; conditions: buffer; how it was run: as §2
[9] = tested on: PC-12; experiment: Radical scavenging activity in rat PC12 cells assessed as inhibition of nitric oxide radical-induced cell damage by MTT assay; assay type: functional, cell-based
How it was run: (§3)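 PC12 cells grown in DMEM with 10% heat-inactivated horse serum, 5% FBS and 1.0 mM pyruvate at 37 °C, 5% CO2. Seeded at 20,000 cells/well on poly-L-lysine and attached 24 h. Pretreated 1 h with 12.5–200 µM compound. Damage induced by SNP 2 mM for 2 h (NO), H2O2 1 mM for 1 h, or H2O2 1 mM/Fe(II) 30 µM for 1 h (·OH). Media replaced, cells incubated 14 h, survival measured by MTT.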

[10] = tested on: PC-12; experiment: Radical scavenging activity in rat PC12 cells assessed as inhibition of hydrogen peroxide radical-induced cell damage by MTT assay; assay type: functional, cell-based; how it was run: as §3
[11] = tested on: Blood; experiment: Inhibition of 10 uM adenosine diphosphate-induced platelet aggregation in rabbit blood; assay type: functional, Oryctolagus cuniculus
How it was run: (§4)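 Platelet-rich plasma made by centrifuging normal rabbit blood anticoagulated with sodium citrate (3.8% final). Platelets adjusted to 2×10^5/µl with autologous plasma. Aggregation induced by PAF or ADP (final 10^-5–10^-7 M) and read by turbidimetry in an aggregometer. Maximal aggregation rate (Am%) taken as peak height of the curve.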

[12] = tested on: Blood; experiment: Inhibition of 1 uM adenosine diphosphate-induced platelet aggregation in rabbit blood; assay type: functional, Oryctolagus cuniculus; how it was run: as §4
[13] = tested on: Blood; experiment: Inhibition of 0.1 uM adenosine diphosphate-induced platelet aggregation in rabbit blood; assay type: functional, Oryctolagus cuniculus; how it was run: as §4
[14] = tested on: Blood; experiment: Inhibition of 10 uM platelet activating factor-induced platelet aggregation in rabbit blood; assay type: functional, Oryctolagus cuniculus; how it was run: as §4
[15] = tested on: Blood; experiment: Inhibition of 1 uM platelet activating factor-induced platelet aggregation in rabbit blood; assay type: functional, Oryctolagus cuniculus; how it was run: as §4
[16] = tested on: Blood; experiment: Inhibition of 0.1 uM platelet activating factor-induced platelet aggregation in rabbit blood; assay type: functional, Oryctolagus cuniculus; how it was run: as §4
[17] = tested on: Rattus norvegicus; experiment: Antithrombotic activity in Wistar rat assessed as wet thrombus weight at 5 umol/kg; assay type: functional; how it was run: as §1
[18] = tested on: Plasma; experiment: Thrombolytic activity in rabbit plasma assessed as euglobulin clot lysis time at 4.5 uM; assay type: functional, Oryctolagus cuniculus
How it was run: (§5)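 Rabbit plasma diluted 1:20 in water and precipitated at pH 5.7 with 0.25% acetic acid for 30 min at 4 °C. Centrifuged at 2000g for 15 min. […] Sample added and time to clot lysis recorded.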

[19] = organism: Oryctolagus cuniculus; experiment: Thrombolytic activity against rabbit fibrinogen assessed as fibrinogen lysis area at 4.5 uM
How it was run: (§6)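 Equal volumes of 0.3% rabbit fibrinogen and 0.95% agarose in 50 mM sodium barbiturate buffer (pH 7.8), coagulated with thrombin (100 IU/mL). After 30 min at 4 °C, 5 mm wells were punched and 30 µl of sample in NS added per well. Plates incubated and lysis area measured in mm². ANOVA.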

[20] = tested on: Rattus norvegicus; experiment: Thrombolytic activity in Wistar rat assessed as reduction in thrombus weight at 10 umol/kg; assay type: functional
How it was run: (§7)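 Male Wistar rats (200–300 g) anesthetized with pentobarbital sodium (80.0 mg/kg, ip). A steel helix was left 15 min in 1.0 ml carotid artery blood, and the helix with thrombus was weighed. It was placed in a polyethylene tube filled with heparin sodium (50 IU/ml NS) inserted into the left jugular vein. Heparin was injected, then compound dissolved in NS. Read-out is reduction in thrombus weight.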

[21] = tested on: Rattus norvegicus; experiment: Antithrombotic activity in Wistar rat assessed as dry thrombus weight at 5 umol/kg
[22] = tested on: PC-12; experiment: Radical scavenging activity in rat PC12 cells assessed as inhibition of hydroxyl radical-induced cell damage by MTT assay; assay type: functional, cell-based; how it was run: as §3
[23] = tested on: Plasma; experiment: Thrombolytic activity in rabbit plasma assessed as euglobulin clot lysis time at 2.2 uM; assay type: functional, Oryctolagus cuniculus; how it was run: as §5
[24] = tested on: Plasma; experiment: Thrombolytic activity in rabbit plasma assessed as euglobulin clot lysis time at 1.1 uM; assay type: functional, Oryctolagus cuniculus; how it was run: as §5
[25] = organism: Oryctolagus cuniculus; experiment: Thrombolytic activity against rabbit fibrinogen assessed as fibrinogen lysis area at 2.2 uM; how it was run: as §6
[26] = organism: Oryctolagus cuniculus; experiment: Thrombolytic activity against rabbit fibrinogen assessed as fibrinogen lysis area at 1.1 uM; how it was run: as §6
[27] = tested on: Rattus norvegicus; experiment: Thrombolytic activity in Wistar rat assessed as reduction in thrombus weight at 5 umol/kg; assay type: functional; how it was run: as §7
[28] = tested on: Rattus norvegicus; experiment: Thrombolytic activity in Wistar rat assessed as reduction in thrombus weight at 2.5 umol/kg; assay type: functional; how it was run: as §7

Work on `CC(=O)Oc1ccccc1C(=O)O` [ASPIRIN] yielded an Activity [1] of 24.16 mg and an Activity [2] of 4.04 mg.

Compound `CC1(C)N(O)C(c2ccc(OCC(=O)O)cc2)=[N+]([O-])C1(C)C` has an inhibition [3] of 72.4%, an inhibition [4] of 25.3% and an inhibition [5] of 99%. The Time [6] was over 200 h, the Time [7] was over 200 h and the Time [8] was over 200 h. The EC50 [9] was 92.3 µM, the EC50 [10] was 31.6 µM and the “inhibition (INH)” value [11] was 51.98%. For the same compound, the “inhibition (INH)” value [12] was 50.65%, the “inhibition (INH)” value [13] was 49.33% and the “inhibition (INH)” value [14] was 53.8%. The “inhibition (INH)” value [15] was 51.4%, the “inhibition (INH)” value [16] was 52.45% and the Activity [17] was 38.76 mg. The Time [18] was 223.11 min, the Activity [19] was 26.6 mm2 and the Activity [20] was 12.11 mg. It also gave a dry thrombus weight [21] of 6.67 mg.

`C[C@H](NC(=O)[C@@H]1CCCN1)C(=O)N[C@@H](CCCCNC(=O)COc1ccc(C2=[N+]([O-])C(C)(C)C(C)(C)N2O)cc1)C(=O)O` showed an inhibition [3] of 73.9%, an inhibition [4] of 26.6% and an inhibition [5] of 99.1%. It also gave an EC50 [9] of 89 µM, an EC50 [10] of 28.8 µM and an EC50 [22] of 99 µM. It also gave a Time [18] of 102.95 min, a Time [23] of 128.8 min and a Time [24] of 149 min. It also gave an Activity [19] of 234 mm2, an Activity [25] of 216 mm2 and an Activity [26] of 197 mm2. For the same compound, the Activity [20] was 24.2 mg, the Activity [27] was 15.38 mg and the Activity [28] was 11.06 mg.
